# From PubChem BioAssay
# Active and inactive are the calls of the source.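 Rule for the calls, unless noted: active = current rise at least 3 SD above the untreated control mean in each of two repeat wells; inactive = the rest.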
# Assays:
# [1] = thallium flux activation in parental CHO cells, counter-screen for KCNQ1 potentiator project (AID 493006;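 active = duplicate-averaged activation above buffer control mean plus 5 SD of those controls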;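 for activation: fluorescence ratio of max minus min over baseline after K+ and Tl+ depolarization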); details: parental CHO-K1 cells, FluxOR thallium flux, at 10 µM; active compounds read high
# Procedure, shortened: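 Material: parental CHO-K1 cells, FluxOR dye-loaded; Also added: Potassium/thallium depolarization pulse; Schedule: overnight 37 °C plating, 90 min dye, 20 min dark compound; Signal: kinetic FluxOR fluorescence, 10 s baseline, 110 s after stimulus.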
# [2] = biological target: Potassium voltage-gated channel subfamily KQT member 1 (Homo sapiens) (UniProt P51787); assay: KCNQ1 potassium channel potentiators, confirmation, FluxOR thallium flux, CHO cells, duplicates (AID 493007;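 active = potentiation averaged over duplicate wells exceeding buffer-only control mean by more than 3 SD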;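 for outcome: cells depolarized by a potassium plus thallium sulfate stimulus after compound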); details: KCNQ1 cell line, FluxOR thallium flux fluorescence, at 10 µM; active compounds read high, % of reference activator effect, buffer zero
# Procedure, shortened: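 System: KCNQ1-expressing CHO cell line; technique: kinetic thallium influx fluorescence with FluxOR dye, 10 s baseline, 110 s post-stimulus; timing: dye 90 min then compound 20 min, both at room temperature; controls: buffer-only wells as 0% and R-L3 activator as 100%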
# [3] = biological target: Potassium voltage-gated channel subfamily KQT member 2 (Rattus norvegicus) (UniProt O88943); assay: rat KCNQ2 channel potentiation, selectivity assay for KCNQ1 potentiator project, KCNQ2-CHO-K1 cells (AID 493009;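 active = mean duplicate potentiation above the buffer control mean plus 5 SD of buffer wells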;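 note: assay conditions were tuned for KCNQ1 rather than KCNQ2 modulators; signal is max minus min fluorescence divided by baseline after thallium stimulus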); details: FluxOR thallium flux fluorescence, at 10 µM; active compounds read high, scaled: buffer 0, activator control 100
# [4] = biological target: Potassium voltage-gated channel subfamily KQT member 1 (Homo sapiens) (UniProt P51787); assay: KCNQ1 channel current potentiators, confirmation, orthogonal assay for KCNQ1 potentiator project, IonWorks patch clamp, KCNQ1-CHO cells (AID 493184); details: automated patch clamp current, at 10 µM; active compounds read high;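 for current potentiation: percent change of the same well's current before compound addition so 0% = no change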
# Procedure, shortened: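 Test system: KCNQ1-expressing CHO cells. Medium: pH 7.4 external bath. Probe or stimulus: voltage step from -90 mV holding to +40 mV, 2,000 ms. Compound: 10 µM final, single point. Detection: automated perforated-patch electrophysiology. Read-out: percent current increase versus pre-compound level. Repeats: two replicates.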
# Potassium voltage-gated channel subfamily KQT member 2 (Rattus norvegicus), sequence (O88943 whole entry, looked up): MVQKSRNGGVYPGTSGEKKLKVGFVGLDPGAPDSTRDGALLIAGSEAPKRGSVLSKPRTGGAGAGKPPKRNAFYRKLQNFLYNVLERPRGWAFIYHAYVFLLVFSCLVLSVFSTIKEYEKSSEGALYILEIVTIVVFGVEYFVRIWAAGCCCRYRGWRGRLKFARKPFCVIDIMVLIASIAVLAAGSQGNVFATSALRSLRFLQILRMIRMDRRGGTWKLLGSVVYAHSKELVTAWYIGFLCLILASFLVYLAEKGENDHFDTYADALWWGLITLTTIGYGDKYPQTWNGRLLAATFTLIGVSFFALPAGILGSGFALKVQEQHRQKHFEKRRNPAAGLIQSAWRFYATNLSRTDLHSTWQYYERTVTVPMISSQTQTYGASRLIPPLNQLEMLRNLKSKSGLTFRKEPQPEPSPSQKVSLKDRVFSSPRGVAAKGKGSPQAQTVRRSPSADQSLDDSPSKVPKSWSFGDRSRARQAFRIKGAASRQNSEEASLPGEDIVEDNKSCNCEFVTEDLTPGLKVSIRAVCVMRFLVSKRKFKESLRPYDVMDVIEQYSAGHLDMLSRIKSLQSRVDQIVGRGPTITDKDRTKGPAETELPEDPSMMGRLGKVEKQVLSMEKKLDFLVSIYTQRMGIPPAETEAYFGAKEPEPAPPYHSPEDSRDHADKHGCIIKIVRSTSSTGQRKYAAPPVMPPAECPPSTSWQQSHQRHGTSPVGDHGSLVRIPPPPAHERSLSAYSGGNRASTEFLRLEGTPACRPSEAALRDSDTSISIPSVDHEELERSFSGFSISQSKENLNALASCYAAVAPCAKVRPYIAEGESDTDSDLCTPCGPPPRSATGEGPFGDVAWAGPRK
# Potassium voltage-gated channel subfamily KQT member 1 (Homo sapiens), sequence (P51787 whole entry, looked up): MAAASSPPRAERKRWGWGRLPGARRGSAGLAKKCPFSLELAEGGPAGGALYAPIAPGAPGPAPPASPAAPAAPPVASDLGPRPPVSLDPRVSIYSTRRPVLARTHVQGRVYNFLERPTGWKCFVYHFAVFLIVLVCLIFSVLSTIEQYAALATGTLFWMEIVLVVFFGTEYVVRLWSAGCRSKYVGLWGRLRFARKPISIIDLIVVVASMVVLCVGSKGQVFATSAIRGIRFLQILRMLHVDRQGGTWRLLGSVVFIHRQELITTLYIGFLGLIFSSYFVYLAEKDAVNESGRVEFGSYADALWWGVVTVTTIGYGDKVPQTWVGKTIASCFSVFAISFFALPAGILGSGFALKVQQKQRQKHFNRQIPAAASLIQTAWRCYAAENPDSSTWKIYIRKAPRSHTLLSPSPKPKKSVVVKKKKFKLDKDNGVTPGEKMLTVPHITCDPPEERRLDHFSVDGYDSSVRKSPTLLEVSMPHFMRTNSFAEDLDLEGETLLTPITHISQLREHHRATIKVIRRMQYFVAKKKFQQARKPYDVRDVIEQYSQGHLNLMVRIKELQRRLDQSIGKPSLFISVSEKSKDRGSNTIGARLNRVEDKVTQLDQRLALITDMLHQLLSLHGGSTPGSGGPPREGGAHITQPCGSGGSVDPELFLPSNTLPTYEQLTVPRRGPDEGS
Structure (SMILES),outcome [1],outcome [2],outcome [3],outcome [4],activation [1],potentiation [2],potentiation [3],current potentiation [4]
CCCCCCCN1N=C(C)C(C(=O)c2ccccc2)C1=O (stereo not given),inactive,inactive,inactive,inactive,–,–,–,–
CN(Cc1nccs1)C(=O)c1ccc(OC2CCN(Cc3ccccn3)CC2)cc1,inactive,inactive,inactive,inactive,–,–,–,–
CC(=O)c1c(N2CCOCC2)[nH]c(-c2ccccc2)nc1=S,–,–,–,inactive,202% (active),66.5% (active),204% (active),–
COc1cc(/C=N/Nc2snc(SC)c2C#N)ccc1O,inactive,inactive,inactive,inactive,–,–,–,–
CCCSC(=S)c1c(C)[nH]n(-c2ccccc2)c1=O,–,–,–,inactive,352% (active),165% (active),432% (active),–
C=CCn1sc(=N)c(C#N)c1N,–,–,–,inactive,528% (active),195% (active),492% (active),–
O=C(Nc1cccc(S(=O)(=O)NC2=NCCC2)c1)c1c(F)cccc1Cl,inactive,inactive,inactive,inactive,–,–,–,–
C/C(=N\NC(=S)Nc1cccc(C)c1)c1ccco1,inactive,–,–,inactive,–,35% (active),166% (active),–
COC(=O)C1SCC2C(=O)N(Cc3ccc(F)cc3)CC(=O)N21 (stereo not given),inactive,–,–,inactive,–,46.5% (active),178% (active),–
CCCCOC(=O)Nc1ccccc1C(N)=O,inactive,inactive,inactive,inactive,–,–,–,–
COc1cccc(N(C(=O)Cn2nnc(-c3ccc(C)o3)n2)C(C(=O)NC2CCCC2)c2ccncc2)c1 (stereo not given),inactive,inactive,inactive,inactive,–,–,–,–
O=C(/C=C/c1ccco1)Nc1scc(-c2ccccc2)c1C(=O)O,inactive,inactive,inactive,inactive,–,–,–,–
O=C(c1cccnc1)N1N=C2CCCCCC2C1(O)C(F)(F)F (stereo not given),inactive,inactive,inactive,inactive,–,–,–,–
CCOC(=O)c1sc(NC(=S)NC(=O)c2ccc(OC)cc2)nc1C,inactive,inactive,inactive,inactive,–,–,–,–
CC(C)C(=O)Nc1c(O)c2ccccc2[nH]c1=O,inactive,inactive,inactive,inactive,–,–,–,–
O=c1[nH]c2ccc(Cl)cc2c(-c2ccccc2)c1N1CCN(CCO)CC1,inactive,inactive,inactive,inactive,–,–,–,–
CCc1nnc(NC(=O)CN2C(=O)c3ccccc3C2=O)s1,inactive,inactive,inactive,inactive,–,–,–,–
O=C(CCn1c(=O)sc2ccccc21)NCc1ccco1,inactive,inactive,inactive,inactive,–,–,–,–
Nc1nc(N)c2sc3nc4c(cc3c2n1)CCC4,inactive,inactive,inactive,inactive,–,–,–,–
O=C(NC(=S)N1CCN(c2ccccc2)CC1)c1ccccc1,–,–,–,inactive,226% (active),71% (active),281% (active),–

Structure (SMILES),outcome [1],outcome [2],outcome [3],outcome [4],activation [1],potentiation [2],potentiation [3],current potentiation [4]
CC(C)CC(=O)NC(=S)Nc1nc(-c2ccccc2)cs1,–,–,–,inactive,284% (active),152% (active),316% (active),–
CCOC(=O)Cc1csc(NC(=O)CSc2nnnn2-c2ccc(C)cc2C)n1,inactive,inactive,inactive,inactive,–,–,–,–
CCOC(=O)c1c(CN2CCN(CCO)CC2)n(C)c2cc(Br)c(OC)cc12,inactive,inactive,inactive,inactive,–,–,–,–
NC(=O)NC(=O)C[n+]1cccc(/C=N/O)c1,inactive,inactive,inactive,inactive,–,–,–,–
O=C1Nc2cc(C(=O)NCCCN3CCOCC3)ccc2S/C1=C/c1cccc(Cl)c1,inactive,inactive,inactive,inactive,–,–,–,–
O=C1CN(S(=O)(=O)c2ccccc2)CC(=O)N1CCc1ccccc1,inactive,inactive,inactive,inactive,–,–,–,–
CC(C)(C)NCC(O)COc1ccccc1C(C)(C)C (stereo not given),inactive,inactive,inactive,inactive,–,–,–,–
CCNC(=S)Nc1nc2c(cc1C(=O)OCC)CCCC2,–,–,–,inactive,140% (active),35% (active),177% (active),–
COc1ccccc1C(=O)NNC(=O)C(=O)Nc1cccc(Cl)c1C,–,–,–,inactive,612% (active),206% (active),580% (active),–
COC(=O)c1c(NC(=O)c2ccccc2)sc(C(=O)c2ccccc2)c1C,inactive,inactive,inactive,inactive,–,–,–,–
CC(C)CCn1c(=O)c2ccccc2n2c(=S)[nH]nc12,inactive,inactive,inactive,inactive,–,–,–,–
COc1cccc(-c2c(NC(=O)c3ccco3)n(-c3ccc(C)cc3)nc(C)c2=O)c1,inactive,inactive,inactive,inactive,–,–,–,–
CC(Oc1ccc(Br)cc1)C(=O)Nc1ccc(S(=O)(=O)N(C)C2CCN(C)CC2)cc1 (stereo not given),–,–,–,inactive,626% (active),190% (active),570% (active),–
Cc1c(CCC(=O)N2CCC[C@H]2C(=O)O)c(=O)oc2c(C)c3oc4c(c3cc12)CCCC4,inactive,inactive,inactive,inactive,–,–,–,–
CCC(CC)C1=NN2C(=N)/C(=C\c3cc(C)n(-c4cccc(C)c4)c3C)C(=O)N=C2S1,inactive,inactive,inactive,inactive,–,–,–,–
Cc1ccc(C(=O)NNC(=O)CCCCC(=O)NNC(=O)c2ccc(C)cc2)cc1,inactive,inactive,inactive,inactive,–,–,–,–
Cc1ccc(C)c(SCC(=O)NC(=O)Nc2ccc3c(c2)OCCO3)c1,inactive,inactive,inactive,inactive,–,–,–,–
S=c1nc(-c2ccc(Br)cc2)oc2c1CCCC2,inactive,–,inactive,inactive,–,37% (active),–,–
COc1ccc(/C=C2\SC(=Nc3ccccc3OC)NC2=O)cc1,inactive,inactive,inactive,inactive,–,–,–,–
CCN(CC)c1ccc(NC(=S)NC(=O)c2ccco2)cc1,–,–,–,inactive,263% (active),104% (active),322% (active),–

Structure (SMILES),outcome [1],outcome [2],outcome [3],outcome [4],activation [1],potentiation [2],potentiation [3],current potentiation [4]
N#Cc1ccccc1Oc1ccccc1C=O,–,–,–,inactive,143% (active),39.5% (active),160% (active),–
CC1(C)CC(=O)C2=C(C1)N(c1cccc(Cl)c1)C(=O)NC2(C(F)(F)F)C(F)(F)F,inactive,–,inactive,inactive,–,19.5% (active),–,–
O=c1c(Cl)c(Cl)cnn1Cc1nnc(-c2ccccc2Br)o1,inactive,inactive,inactive,–,–,–,–,14.7% (active)
CC1CCN(c2ncnc3ccccc23)CC1,inactive,inactive,inactive,inactive,–,–,–,–
O=C1C=C(NCc2ccccc2)c2ccccc2C1=O,–,–,inactive,inactive,140% (active),24% (active),–,–
Cn1c(=O)n(CCc2ccccc2)c2ccccc21,inactive,inactive,inactive,inactive,–,–,–,–
C=CCCCN(Cc1ccccc1)S(=O)(=O)c1ccccc1Br,inactive,inactive,inactive,inactive,–,–,–,–
CC(=O)c1c(C)[nH]c(-c2ccccc2)nc1=S,–,–,–,inactive,151% (active),40% (active),178% (active),–
S=c1nc(-c2ccccc2)[nH]c2ccccc12,–,–,–,inactive,316% (active),110% (active),294% (active),–
Cc1ccc(C)c(NC(=S)N/N=C2/CCCCc3ccccc32)c1,–,–,–,inactive,140% (active),37% (active),164% (active),–
COc1cc(C(=O)NC(=S)N(CCc2ccccc2)CCc2ccccc2)cc(OC)c1OC,–,–,–,inactive,198% (active),104% (active),256% (active),–
CCOC(=O)c1c(-c2ccccc2)csc1NC(=S)NC,–,–,–,inactive,286% (active),130% (active),324% (active),–
CCOc1ccc(-c2noc(CCC(=O)NC3CCCC3)n2)cc1OC,inactive,inactive,inactive,inactive,–,–,–,–
CCC(C)(C)NC(=O)C(c1ccncc1)N(Cc1cccs1)C(=O)Cn1nnc2ccccc21 (stereo not given),inactive,inactive,inactive,inactive,–,–,–,–
O=S1(=O)Nc2c(ccc3cccnc23)-c2ccccc21,inactive,–,–,inactive,–,21% (active),154% (active),–
COc1ccc2c(c1)c(=O)c(C(=O)O)c(-c1ccc3c(c1)OCO3)n2C,inactive,inactive,inactive,inactive,–,–,–,–
C=CCn1c(O)c(N=NC(=S)Nc2ccccc2C)c2cc(S(=O)(=O)N3CCOCC3)ccc21,–,–,–,inactive,218% (active),45% (active),226% (active),–
O=C(c1c[nH]c(C(=O)C(Cl)(Cl)Cl)c1)c1ccc(F)cc1Cl,–,–,–,inactive,145% (active),47% (active),160% (active),–
COC(=O)C1C(c2ccc(OC)c(OC)c2)NC(c2ccc(OC)c(OC)c2)C(C(=O)OC)S1(=O)=O (stereo not given),inactive,inactive,inactive,inactive,–,–,–,–
Cn1c(=O)c2nc3ccccc3nc2n(C)c1=O,–,–,–,inactive,168% (active),30.5% (active),184% (active),–
